Experimental data: PubChem BioAssay AID624431 (The Scripps Research Institute Molecular Screening Center, 2012)
This is one part of the list. Values without a mark were called inactive. Active and inactive are the calls of the source.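 The calls were made as follows: active = mean inhibition over triplicates exceeds the hit threshold derived for the earlier primary screening run (cut at about 25% in these data); inactive = the rest.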

What follows are molecules tested against Arf-GAP with SH3 domain, ANK repeat and PH domain-containing protein 1 (Homo sapiens) (UniProt Q9ULH1) (assay: blockers of ASAP1-stimulated Arf1 GTP hydrolysis – biochemical, fluorescence polarization, human, triplicate, confirmation (AID 624431)). Settings: ASAP1-stimulated Arf1 GTPase, GDP fluorescence polarization; at 16.5 µM; hits give high values.
Arf-GAP with SH3 domain, ANK repeat and PH domain-containing protein 1 (Homo sapiens), sequence (Q9ULH1 325-724 limits assumed): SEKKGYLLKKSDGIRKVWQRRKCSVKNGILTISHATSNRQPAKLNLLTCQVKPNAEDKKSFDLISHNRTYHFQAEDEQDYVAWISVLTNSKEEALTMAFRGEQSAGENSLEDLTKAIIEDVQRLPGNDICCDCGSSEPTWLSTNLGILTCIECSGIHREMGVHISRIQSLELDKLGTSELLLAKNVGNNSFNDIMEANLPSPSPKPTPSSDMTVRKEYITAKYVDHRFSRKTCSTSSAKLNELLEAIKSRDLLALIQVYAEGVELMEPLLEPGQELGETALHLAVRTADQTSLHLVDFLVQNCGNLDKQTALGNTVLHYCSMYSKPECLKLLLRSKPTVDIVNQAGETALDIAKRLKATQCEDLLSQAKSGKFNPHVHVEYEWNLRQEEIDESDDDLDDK
Summary of the method: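 System: ASAP1 GAP domain protein (residues 325-724) / Medium: HEPES, pH 7.5 / Also added: Arf1 Δ17-GTP substrate / Dosing: single dose, 16.5 µM final test compound / Incubation: 20-min ASAP1–compound and 120-min Arf1-GTP steps at 25 °C, 60-min tracer / Technique: FP readout via GDP Alexa 633 tracer displacement from antibody / Read-out: % inhibition vs no-ASAP1 controls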
With `CC(=O)c1cccc(-c2cnc3c(NC=O)cc(-c4ccc(N5CCN(C)CC5)cc4)cn23)c1` the inhibition was 77.7% (active). In the case of `N#Cc1cc([N+](=O)[O-])ccc1Oc1cccc(/C=N/NC(=O)c2ccc(Cl)cc2)c1`, the inhibition is reported as 31.5% (active). In the case of `O=c1/c(=C/c2ccc(CNS(=O)(=O)c3ccccc3)o2)sc2n1CCN=2`, the inhibition is reported as -9.13%. `O=C(NC1=CC(=O)c2ccccc2C1=O)c1ccccc1` gave an inhibition of 13.6%. Work on `COc1ccc(C(CNC(=O)c2cccc(S(=O)(=O)Nc3ccccc3Cl)c2)N2CCOCC2)cc1` (stereo not given) yielded an inhibition of 16.6%.
